Compounds with a hit are over-represented: about 4.3% of the library has one in this group of screens.
TAAR1 antagonist: human TAAR1 antagonists, primary screen, Fluo-8 calcium fluorescence, CHO RD-HGA16 cells | Trace amine-associated receptor 1 (Homo sapiens), Q96RJ0 | antagonist | inhibition, % at 3 µM | 1.5% of 360,000 active | AID 624466, 2012;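 active means inhibition above a per-plate cutoff, the mean inhibition of test compounds on that plate plus 3 SD, cut at about 49% in these data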;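 further: 0% = DMSO plus EC80 beta-PEA response and 100% = DMSO alone without agonist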
Target sequence (Q96RJ0 whole entry, looked up): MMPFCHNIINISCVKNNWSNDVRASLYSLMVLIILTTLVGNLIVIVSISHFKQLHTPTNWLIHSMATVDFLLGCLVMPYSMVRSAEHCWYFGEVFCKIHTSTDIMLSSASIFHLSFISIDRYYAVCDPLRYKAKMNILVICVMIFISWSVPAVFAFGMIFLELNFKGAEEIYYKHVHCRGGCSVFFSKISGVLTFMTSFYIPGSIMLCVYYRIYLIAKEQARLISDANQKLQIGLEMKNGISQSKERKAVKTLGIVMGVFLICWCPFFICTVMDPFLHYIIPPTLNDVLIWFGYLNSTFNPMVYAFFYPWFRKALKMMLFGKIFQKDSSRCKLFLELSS
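System: CHO RD-HGA16 cells bearing hTAAR1. Reagent: EC80 β-phenethylamine stimulus. Schedule: seeding 17-24 h prior, 75-min 37 °C, 30-min RT dye loading. Signal: Fluo-8 intracellular calcium dye fluorescence, real-time kinetic reads. Read-out: % inhibition from peak post-agonist over basal fluorescence ratio. Benchmarks: vehicle wells and EC80 agonist wells. Replicates: n of 1.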
OX1R antag-1: OX1R (HCRTR1) antagonists, primary screen, fluorescence, CHO/OX1R cells, Fluo-8 calcium, orexin A | Orexin/Hypocretin receptor type 1 (Homo sapiens), O43613 | Fluo-8 calcium fluorescence | inhibition, % at 5 µM | 0.43% of 330,000 active | AID 434989, 2010;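 active means inhibition above its plate's threshold, mean inhibition of all tested compounds on the plate plus 3 SD, cut at about 37% in these data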;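 further: 0% = orexin A challenge wells and 100% = SB-334867-A antagonist wells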
TAAR1 agonist: human TAAR1 agonists, primary screen, Fluo-8 calcium fluorescence, CHO RD-HGA16 cells | vehicle wells 0%, saturating PEA agonist 100% | activation, % at 3 µM | 0.99% of 360,000 active | AID 624467, 2012;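 active means activation above the mean activation of all test compounds in the run plus 3 SD, cut at about 38% in these data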
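test system = CHO RD-HGA16 cells carrying human TAAR1 plus Gα16 | schedule = 17-24 h seeding, 75 min 37 °C dye, 30 min RT | compound dosing = 3 µM single concentration | control set = DMSO and PEA EC100 | replicates = n 1 | signal = Fluo-8 fluorescence, 5 s baseline then 140 s kinetic read | measure = percent activation vs PEA EC100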
CHO parental Ca: ATP-evoked calcium signal inhibitors, parental CHO, primary screen, counter-screen for OX1R antagonist project, cell-based, fluorescence, Fluo-8 calcium dye; parental CHO-K1, ATP-induced calcium, Fluo-8 fluorescence; inhibition, % at 5.6 µM; 0.63% of 330,000 active; AID 463079, 2010;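 active means inhibition above that plate's mean sample inhibition plus 3 SD, cut at about 26% in these data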;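 further: 0% = ATP-challenged DMSO wells and 100% = DMSO wells without ATP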
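Test system: untransfected parental CHO cell line; also added: ATP stimulus; dosing: 5.6 µM, single dose; signal: calcium-sensitive Fluo-8 fluorescence; measure: percent inhibition of ATP-evoked calcium rise, normalized to controls; benchmarks: low control ATP plus DMSO, high control DMSO only; replication: one well per compound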
OX1R antag-2: antagonists of human orexin 1 receptor (OX1R). 1.8% of 330,000 active. OX1R-expressing cells, FRET antagonist read-out. inhibition, % at 6.6 µM. Orexin/Hypocretin receptor type 1 (Homo sapiens), O43613. AID 485270, 2010; in the data active means inhibition mostly above about 38%, no sharp cut-off; inactive means mostly below about 40%;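 further: 0% = agonist challenge alone and 100% = reference antagonist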
GalR3 antag: GalR3 antagonists in HEK293 cells, primary screen, cell-based, fluorescence readout; HEK293 GalR3-CNG cAMP membrane potential fluorescence; galR3 body fused to GalR1 C-terminus; inhibition, % at 3 µM; 0.44% of 360,000 active; AID 651719, 2012;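 active means inhibition above the screen-wide average plus 3 SD, cut at about 13% in these data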;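 further: forskolin and galanin both at EC90 stimulate the cells; cAMP rise reported by CNG channel membrane potential dye signal; 0% = forskolin plus galanin with DMSO and 100% = forskolin alone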
Target sequence (O60755 1-299 limits assumed): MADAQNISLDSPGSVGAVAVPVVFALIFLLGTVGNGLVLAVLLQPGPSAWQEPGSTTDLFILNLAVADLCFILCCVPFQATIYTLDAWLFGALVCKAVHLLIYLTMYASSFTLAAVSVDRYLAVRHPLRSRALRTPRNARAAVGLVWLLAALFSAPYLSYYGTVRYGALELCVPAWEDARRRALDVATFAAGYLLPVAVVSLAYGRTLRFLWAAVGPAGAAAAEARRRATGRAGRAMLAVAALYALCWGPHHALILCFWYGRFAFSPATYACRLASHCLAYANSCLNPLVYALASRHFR
* marks the source's active call; other numbers are inactive results; / = no result given.

SMILES	TAAR1 antagonist	OX1R antag-1	TAAR1 agonist	CHO parental Ca	OX1R antag-2	GalR3 antag
CN(Cc1ccc(Cl)cc1)C(=O)COC(=O)c1ccc(-c2ccc(O)cc2)cc1	5	-4	1	-17	5	-7
Cc1cc(NCCc2c[nH]c3ccccc23)ccc1Nc1cccnc1	-7	/	5	/	/	-4
COc1ccc(NC(=O)Nc2nc(C(N)CC(C)C)cs2)cc1 (stereo not drawn)	2	/	5	/	/	-6
CCOC(=O)C1=C(C)NC(C)=C(C(=O)OCC)C1C(=O)OCC(N)=O	-15	-7	0	-15	2	-11
CN(C)C(CNC(=O)c1ccc(C2SCCS2)cc1)c1ccccc1 (stereo not drawn)	-18	-3	38*	-11	11	-5
Cc1cccc(C2c3[nH]c4ccccc4c3CCN2C(=O)CN2CCOC2=O)n1 (stereo not drawn)	6	-37	0	-13	19	-4
Cc1cc(/C=C2/SC(=S)N(c3cccc(C(F)(F)F)c3)C2=O)c(C)n1-c1cccnc1	/	23	/	50*	25	/
C[C@@H]1Cn2cnc(C(=O)NCC(=O)OC(C)(C)C)c2C(=O)N1	3	/	2	/	/	-3
Cc1ccc([C@H]2C(C(=O)O)=CC[C@@H](c3ccc(Cl)c(Cl)c3)N2S(=O)(=O)c2ccc(C)cc2)cc1	-8	9	1	-16	17	-7
Cc1ccc(S(=O)(=O)CCC(=O)NCCN2C(=O)S/C(=C\c3ccccc3)C2=O)cc1	55*	-10	16	-23	37	1
COc1ccc(CCn2c(C)cc(C(=O)COC(=O)c3cnc(C)cn3)c2C)cc1	6	-30	7	-14	-2	-4
CC(=O)c1ccc(OCC(=O)NC(=O)NC2CCCC2)cc1	4	/	7	/	/	-8
CSc1nnc(N2C(=O)C(O)=C(C(=O)c3ccc(C)o3)C2c2ccc(C)cc2)s1 (stereo not drawn)	-10	-4	-1	-6	-18	-7
O=[N+]([O-])c1cc(Br)c(O)c(C=Nc2ccc(N3CCOCC3)cc2)c1	1	-14	11	-16	66*	12
O=C(NC(c1ccc(Cl)cc1)c1ccsc1)C1CCN(Cc2cccc(Cl)c2)CC1 (stereo not drawn)	41	/	10	/	/	-4
C=CC[C@H](CC(=O)N(CCO)Cc1ccccc1)C(=O)N[C@@H](COC(=O)[C@@H](CC=C)Cc1ccc(F)cc1)Cc1c[nH]c2ccccc12	60*	15	4	3	5	-7
COc1ccc(-c2cc(=O)c3ccccc3[nH]2)cc1	6	-2	9	-11	6	-3
COc1ccccc1Nc1nc(-c2cccnc2)cs1	-6	-27	0	-19	38*	-10
Cc1ccc(C2C(C#N)=C(N)SC(N)=C2C#N)cc1	48	/	50*	/	/	5
COCCN(CC(=O)Nc1ccccc1C(F)(F)F)C(=O)/C=C/c1ccc2ccccc2n1	13	30	5	-16	53*	4
CCOc1ccc(NC(=O)COC(=O)c2ccc3c(c2)C(=O)N(CCc2ccccc2)C3=O)cc1	18	-12	38*	-14	6	-5
O=C(CCNS(=O)(=O)c1ccc(Cl)cc1)N1CCN(c2ccccn2)CC1	-3	-8	-2	-5	13	-5
CCc1nnc(N/N=C/c2cc(Br)c(O)cc2O)n1N	-15	-16	7	-2	72*	-10
O=C(Nc1ccc(N2CCOCC2)c(Cl)c1)c1ccc([N+](=O)[O-])o1	26	/	11	/	/	-5
CC(C)(C)S(=O)N1Cc2cc(CO)cc(CCO)c2[C@@H]1CCO (stereo partly drawn)	-12	/	1	/	/	-7
SMILES	TAAR1 antagonist	OX1R antag-1	TAAR1 agonist	CHO parental Ca	OX1R antag-2	GalR3 antag
Cc1nn(-c2ccccc2)c(Cl)c1/C=N/NC(=O)OC(C)(C)C	54*	8	13	-2	7	-6
CC(C)(C)c1nnc(N/N=C/c2cc(Br)ccc2O)n(N)c1=O	68*	9	25	-5	14	-11
O=C1C=CC(=O)N1CCCCCCCCCCN1C(=O)C=CC1=O	9	/	26	/	/	-4
O=C1c2cccc3c(Cl)ccc(c23)C(=O)N1O	-6	53*	-5	27	52*	0
CCC(CC)C(=O)Nc1cccc(C(=O)Nc2ccc(S(N)(=O)=O)cc2)c1	-1	-9	10	-4	19	-3
O=C(O)c1cccc(N2C(=O)c3cc([N+](=O)[O-])cc4cc([N+](=O)[O-])cc(c34)C2=O)c1	-16	1	0	-4	96*	0
CCC(=O)c1ccc(OCC(=O)OCC(=O)N2c3ccccc3NC(=O)C2(C)C)cc1	52*	-2	13	13	26	-5
Cc1ccc(/C=N/NC(=O)c2ccc(-c3ccccc3)cc2)o1	36	-6	-1	-8	14	-8
COC(=O)[C@H]1C[C@H](OC(=O)NC2CC2)[C@@]2(O)CN(S(=O)(=O)c3ccc(C)cc3)CC2[C@H]1C(=O)OC (stereo partly drawn)	14	/	6	/	/	-4
Cc1cc(Cl)c(OCCCNCc2ccccc2)c(Br)c1	0	-9	44*	7	14	-9
CCn1c(CC(=O)Nc2ccccc2F)nnc1SCC(=O)Nc1nncs1	-22	-9	-3	15	4	-7
O=C(NC1CCCCC1)c1ccc([N+](=O)[O-])o1	/	-20	/	7	39*	/
COC(=O)c1ccc(NC(=O)Nc2ccc(F)c(Cl)c2)cc1	41	19	20	41*	59*	-8
CC(C)[C@H](N)C(=O)N[C@H](C(=O)N1CCC2CCN(Cc3ccccc3)CC21)C(C)C (stereo partly drawn)	8	/	3	/	/	-2
COc1cc(NC(=S)Nc2ncccc2C)cc(OC)c1OC	2	3	4	-1	45*	-2
CC(NC(=O)COc1ncnc2cc([N+](=O)[O-])ccc12)c1ccccc1 (stereo not drawn)	11	-14	2	-5	64*	-1

High-throughput results deposited in PubChem by The Scripps Research Institute Molecular Screening Center.
